Data as given in ChEMBL document CHEMBL2176871, “Development of ligands at γ-aminobutyrric acid type A (GABAA) receptor subtype as new agents for pain relief” (Bioorg Med Chem, 2011).
Active and inactive are the calls of the source.

How the values were obtained:
Mus musculus [1] = experiment: Antihyperalgesic activity Swiss albino mouse […] assessed as licking latency time at 30 mg/kg, po after 30 mins by hot plate test (reference value: 17.1 +/- 0.71 secs); type: functional
Summary of the method: (§1)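 Hot plate at 52.5 ± 0.1 °C in non-diabetic male Swiss mice. Latency to licking of fore or hind paws was timed before dosing and every 15 min up to 60 min after oral dosing. Mice with pretest latencies below 12 s or above 18 s were excluded. Cut-off was 45 s.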

Rattus norvegicus [2] = experiment: Toxicity in Sprague-Dawley rat mononeuropathy pain model assessed as effect on contralateral paw pressure at 30 mg/kg, po after 30 mins by paw pressure test; type: organism-based; parameters: dose 30 mg/kg, route oral; conditions: in vivo, 0.5 h
Summary of the method: (§2)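 Same sciatic-ligation rat model, 14 days after surgery. Threshold measured on the non-operated contralateral hind paw by analgesimeter at 32 g/s; first-struggle endpoint; 250 g cut-off; pretest rats outside 40–75 g rejected. Compound given po in 10 ml/kg; readings at 15, 30 and 45 min.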

Mus musculus [3] = experiment: Antihyperalgesic activity against streptozotocin-induced hyperalgesia in Swiss albino mouse […] assessed as licking latency time at 30 mg/kg, po after 15 mins by hot plate test (reference value: 9.7 +/- 0.8 secs); type: functional
Mus musculus [4] = experiment: Antihyperalgesic activity Swiss albino mouse […] assessed as licking latency time at 30 mg/kg, po after 60 mins by hot plate test (reference value: 17.1 +/- 0.71 secs); type: functional; summary of the method: as §1
[5] = Displacement of [3H]Ro151788 from GABA(A)/BzR in bovine cerebral cortex membrane; type: cell membranes, Bos taurus
Summary of the method: (§3)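 Bovine cerebral cortex membranes in 50 mM Tris-citrate pH 7.4; [3H]flumazenil displacement. Compounds first tested at a fixed 10 µM; Ki determined only when inhibition exceeded 80%, using at least six concentrations. Five experiments run in triplicate; IC50 obtained by iterative curve fitting and converted to Ki with the Cheng–Prusoff equation.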

Rattus norvegicus [6] = experiment: Toxicity in Sprague-Dawley rat mononeuropathy pain model assessed as effect on contralateral paw pressure at 30 mg/kg, po after 45 mins by paw pressure test; type: organism-based; parameters: dose 30 mg/kg, route oral; conditions: in vivo, 0.75 h; summary of the method: as §2
Mus musculus [7] = experiment: Antihyperalgesic activity Swiss albino mouse […] assessed as licking latency time at 30 mg/kg, po after 45 mins by hot plate test (reference value: 17.1 +/- 0.71 secs); type: functional; summary of the method: as §1
Mus musculus [8] = experiment: Antihyperalgesic activity against streptozotocin-induced hyperalgesia in Swiss albino mouse […] assessed as licking latency time at 30 mg/kg, po after 30 mins by hot plate test (reference value: 9.7 +/- 0.8 secs); type: functional
Bos taurus = species: Bos taurus; experiment: Displacement of [3H]Ro151788 from GABA(A)/BzR in bovine cerebral cortex membrane at 10 uM; type: cell membranes; summary of the method: as §3
Rattus norvegicus [9] = experiment: Antinociceptive activity in Sprague-Dawley rat mononeuropathy pain model assessed as increase in injured paw pressure at 30 mg/kg, po after 45 mins by paw pressure test relative to non-treated control; type: functional
Summary of the method: (§4)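 Chronic constriction injury: loose ligatures placed on the common sciatic nerve under chloral hydrate; contralateral sham dissection. Tested 14 days after surgery. Paw pressure applied at 32 g/s; threshold taken as the force causing the first struggle; cut-off 250 g; pretest outliers (<40 g or >75 g) excluded. Oral dosing in 10 ml/kg; read at 15, 30 and 45 min; compared with a CMC-treated group.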

Mus musculus [10] = experiment: Anxiolytic-like activity in Swiss albino mouse at 30 mg/kg, po after 30 mins by light/dark box test; type: functional, organism-based; parameters: dose 30 mg/kg
Summary of the method: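 Male Swiss mice tested in a two-compartment light/dark box. Transfers between compartments and time spent in the lit side recorded. Compound given po 30 min before testing, in 10 ml/kg; flumazenil given i.p. for antagonism; 8 mice per group.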

Mus musculus [11] = experiment: Antihyperalgesic activity against streptozotocin-induced hyperalgesia in Swiss albino mouse […] assessed as licking latency time at 30 mg/kg, po after 45 mins by hot plate test (reference value: 9.7 +/- 0.8 secs); type: functional
Rattus norvegicus [12] = experiment: Antinociceptive activity in Sprague-Dawley rat mononeuropathy pain model assessed as increase in injured paw pressure at 30 mg/kg, po after 15 mins by paw pressure test relative to non-treated control; type: functional; summary of the method: as §4
Mus musculus [13] = experiment: Analgesic activity in Swiss albino mouse abdominal constriction model assessed as decrease in number of acetic acid-induced writhing at 30 to 60 mg/kg, po after 30 mins; type: functional, organism-based; conditions: Abdomen
Summary of the method: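 Male Swiss albino mice (23–30 g). Compounds given po in 1% CMC vehicle 30 min before the test. Acetic acid 0.6% injected i.p. at 10 ml/kg. Stretching movements were counted for 10 min, starting 5 min after the acetic acid injection. 8–15 mice per group.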

Mus musculus [14] = experiment: Antihyperalgesic activity against streptozotocin-induced hyperalgesia in Swiss albino mouse […] assessed as licking latency time at 30 mg/kg, po after 60 mins by hot plate test (reference value: 9.7 +/- 0.8 secs); type: functional
Mus musculus [15] = experiment: Anticonvulsant activity in Swiss albino mouse […] assessed as protection against intraperitoneally administered pentylenetetrazol-induced seizures at 30 mg/kg, po after 30 mins; type: functional
Summary of the method: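 Male Swiss albino mice. Compounds given po and PTZ 90 mg/kg injected 30 min later; PTZ was dissolved in 0.9% NaCl saline. Clonic generalized convulsions were recorded over 30 min. Each value is the mean of 10 mice. The methods give the PTZ route as s.c. and the table footnote gives it as ip.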

Rattus norvegicus [16] = experiment: Toxicity in Sprague-Dawley rat mononeuropathy pain model assessed as effect on contralateral paw pressure at 30 mg/kg, po after 15 mins by paw pressure test; type: organism-based; parameters: dose 30 mg/kg, route oral; conditions: in vivo, 0.25 h; summary of the method: as §2
Rattus norvegicus [17] = experiment: Antinociceptive activity in Sprague-Dawley rat mononeuropathy pain model assessed as increase in injured paw pressure at 30 mg/kg, po after 30 mins by paw pressure test relative to non-treated control; type: functional; summary of the method: as §4
Mus musculus [18] = experiment: Antihyperalgesic activity Swiss albino mouse […] assessed as licking latency time at 30 mg/kg, po after 15 mins by hot plate test (reference value: 17.1 +/- 0.71 secs); type: functional; summary of the method: as §1

Ki [5]: 2.58 nM
inhibition (Bos taurus): > 80%
Structure (SMILES): Cc1cnn2c1n[n+]([O-])c1ccc(NCc3ccccc3)cc12
Time (Mus musculus [1]): 18.2 s
Activity (Rattus norvegicus [2]): 63.2 g
Time (Mus musculus [3]): 9.6 s
Time (Mus musculus [4]): 17.8 s
Activity (Rattus norvegicus [6]): 62.5 g
Time (Mus musculus [7]): 18.3 s
Time (Mus musculus [8]): 11.3 s
Activity (Rattus norvegicus [9]): 28.5 g
Activity (Mus musculus [10]): Active
Time (Mus musculus [11]): 10.2 s
Activity (Rattus norvegicus [12]): 27.4 g
Activity (Mus musculus [13]): inactive
Time (Mus musculus [14]): 11.7 s
Activity (Mus musculus [15]): 10%
Activity (Rattus norvegicus [16]): 61.5 g
Activity (Rattus norvegicus [17]): 27 g
Time (Mus musculus [18]): 6.8 s
